How the values were obtained:
Endothelin-1 receptor = target: T1, Endothelin-1 receptor (Rattus norvegicus, UniProt P26684); assay: In vitro ability to inhibit specific [125I]ET1 binding to rat aorta membranes Endothelin A receptor; assay type: tissue-based
T1 sequence (P26684 whole entry): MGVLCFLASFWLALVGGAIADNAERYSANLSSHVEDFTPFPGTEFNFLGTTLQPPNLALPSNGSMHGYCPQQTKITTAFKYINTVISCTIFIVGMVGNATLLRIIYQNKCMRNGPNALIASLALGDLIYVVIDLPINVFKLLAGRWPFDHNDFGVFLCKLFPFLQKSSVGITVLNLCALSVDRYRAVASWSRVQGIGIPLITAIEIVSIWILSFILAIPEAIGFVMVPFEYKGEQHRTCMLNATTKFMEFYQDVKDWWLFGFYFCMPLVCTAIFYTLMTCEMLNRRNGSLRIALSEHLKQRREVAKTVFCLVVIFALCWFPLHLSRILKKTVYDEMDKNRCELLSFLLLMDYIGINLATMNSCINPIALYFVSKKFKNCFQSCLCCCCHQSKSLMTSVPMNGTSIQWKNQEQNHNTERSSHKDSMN

[1] = target: T2, Endothelin receptor type B (Sus scrofa, UniProt P35463); assay: In vitro ability to inhibit specific [125I]ET1 binding to porcine kidney (inner medulla) membranes Endothelin B receptor
T2 sequence (P35463 whole entry): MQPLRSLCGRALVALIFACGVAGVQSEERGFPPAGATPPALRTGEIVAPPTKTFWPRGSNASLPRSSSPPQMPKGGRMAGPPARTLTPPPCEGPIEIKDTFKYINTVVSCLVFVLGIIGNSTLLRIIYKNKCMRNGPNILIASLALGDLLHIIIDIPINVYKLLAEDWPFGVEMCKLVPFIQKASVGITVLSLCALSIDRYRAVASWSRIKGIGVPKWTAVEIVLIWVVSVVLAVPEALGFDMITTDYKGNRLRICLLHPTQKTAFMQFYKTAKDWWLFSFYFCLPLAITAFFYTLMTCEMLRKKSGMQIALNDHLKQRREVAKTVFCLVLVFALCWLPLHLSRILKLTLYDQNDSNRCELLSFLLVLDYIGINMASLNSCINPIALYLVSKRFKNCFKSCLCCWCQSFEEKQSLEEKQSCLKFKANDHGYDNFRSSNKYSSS

[2] = Compound was evaluated for maximum concentration after treatment with oral dose of 2 mgkg to male wistar rats; assay type: ADME, organism-based; design: dose 2 mgkg, route oral; conditions: rat, in vivo, 2 mg/kg
Procedure, shortened: (§1)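 Male and female Wistar rats, n = 3 per group, received a single dose of either 1 mg/kg iv or 2 mg/kg orally. Plasma levels were followed after dosing. Half-life was taken over the interval 1-8 h post administration. Oral bioavailability was derived against the iv data.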

[3] = Compound was evaluated for clearance after treatment with iv dose of 1 mgkg to male wistar rats; assay type: ADME, organism-based; design: dose 1 mgkg, route intravenous; conditions: rat, in vivo, 1 mg/kg; procedure, shortened: as §1
[4] = Compound was evaluated for half life after treatment with iv dose of 1 mgkg to male wistar rats; assay type: ADME, organism-based; design: dose 1 mgkg, route intravenous; conditions: rat, in vivo, 1 mg/kg; procedure, shortened: as §1
[5] = Compound was evaluated for clearance after treatment with iv dose of 1 mgkg to female wistar rats; assay type: ADME, organism-based; design: dose 1 mgkg, route intravenous; conditions: rat, in vivo, 1 mg/kg; procedure, shortened: as §1
Rattus norvegicus [6] = assay: ET-1 induced increase in mean arterial pressure following 1 mg/kg oral administration of compound; assay type: functional, Artery
[7] = Compound was evaluated for maximum time to reach Cmax after treatment with oral dose of 2 mgkg to female cynomolgus monkey; assay type: ADME, organism-based; design: dose 2 mgkg, route oral; conditions: cercopithecidae, in vivo, 2 mg/kg
Procedure, shortened: (§2)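 A female cynomolgus monkey (n = 1) received a single dose of either 1 mg/kg iv or 2 mg/kg orally. Plasma concentration-time data gave Cmax, tmax, AUC, clearance and Vss. Half-life was calculated over 1-8 h post administration.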

Oryctolagus cuniculus = species: Oryctolagus cuniculus; assay: Compound was evaluated for the functional assay performed by obtaining sarafotoxin 6c concentration-response curves [pA2(ETB)] in isolated rabbit jugularis vein
Rattus norvegicus [8] = assay: Effect of compound on heart rate activity of spontaneously hypertensive rats after single oral administration of 3 mg/Kg dose; assay type: functional
Procedure, shortened: (§3)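 Conscious spontaneously hypertensive rats were given a single oral dose at 12:00, with 5% arabic gum as the control vehicle. Heart rate and motor activity were monitored by telemetry. Change from a 3 h predrug period (9:00-12:00) was expressed as AUC0-12h (12:00-24:00). n = 6-13 per group, mean ± SEM, ANOVA with Dunnett's test vs control.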

Rattus norvegicus [9] = assay: Effect of compound on motor activity of spontaneously hypertensive rats after single oral administration of 30 mg/Kg dose; assay type: functional; procedure, shortened: as §3
Rattus norvegicus [10] = assay: Effect of compound on motor activity of spontaneously hypertensive rats after single oral administration of 0.1 mg/Kg dose; assay type: functional; procedure, shortened: as §3
Rattus norvegicus [11] = assay: Effect of compound on heart rate activity of spontaneously hypertensive rats after single oral administration of 30 mg/Kg dose; assay type: functional; procedure, shortened: as §3
Rattus norvegicus [12] = assay: Effect of compound on motor activity of spontaneously hypertensive rats after single oral administration of 0.03 mg/Kg dose; assay type: functional; procedure, shortened: as §3
[13] = Compound was evaluated for half-life after treatment with iv dose of 1 mgkg to female cynomolgus monkey; assay type: ADME, organism-based; design: dose 1 mgkg, route intravenous; conditions: cercopithecidae, in vivo, 1 mg/kg; procedure, shortened: as §2
Rattus norvegicus [14] = assay: Effect of compound on heart rate activity of spontaneously hypertensive rats after single oral administration of 0.03 mg/Kg dose; assay type: functional; procedure, shortened: as §3
Rattus norvegicus [15] = assay: Compound was evaluated for AUC after treatment with oral dose of 2 mgkg to male wistar rats; assay type: ADME, organism-based; design: dose 2 mgkg, route oral; conditions: in vivo, 2 mg/kg; procedure, shortened: as §1
[16] = Compound was evaluated for maximum time to reach Cmax after treatment with oral dose of 2 mgkg to female wistar rats; assay type: ADME, organism-based; design: dose 2 mgkg, route oral; conditions: rat, in vivo, 2 mg/kg; procedure, shortened: as §1
Rattus norvegicus [17] = assay: Compound was evaluated for AUC after treatment with iv dose of 1 mgkg to female wistar rats; assay type: ADME, organism-based; design: dose 1 mgkg, route intravenous; conditions: in vivo, 1 mg/kg; procedure, shortened: as §1
Rattus norvegicus [18] = assay: Effect of compound on heart rate activity of spontaneously hypertensive rats after single oral administration of 0.1 mg/Kg dose; assay type: functional; procedure, shortened: as §3
[19] = Compound was evaluated for volume of distribution (steady state) after treatment with iv dose of 1 mgkg to male wistar rats; assay type: ADME, organism-based; design: dose 1 mgkg, route intravenous; conditions: rat, in vivo, 1 mg/kg, read-out: Vss; procedure, shortened: as §1
Rattus norvegicus [20] = species: Rattus norvegicus; assay: Compound was evaluated for the functional assay performed by obtaining ET-1 concentration-response curves [pA2(ETA)] in isolated rat aortic rings; conditions: Aorta, read-out: pA2 (converted)
Procedure, shortened: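 Functional ETA assay: ET-1 concentration-response curves in isolated rat aortic rings with the endothelium removed. Antagonism is expressed as pA2.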

[21] = Compound was evaluated for maximum concentration after treatment with oral dose of 2 mgkg to female cynomolgus monkey; assay type: ADME, organism-based; design: dose 2 mgkg, route oral; conditions: cercopithecidae, in vivo, 2 mg/kg; procedure, shortened: as §2
Rattus norvegicus [22] = assay: ET-1 induced increase in mean arterial pressure following 0.3 mg/kg oral administration of compound; assay type: functional, Artery
[23] = Compound was evaluated for AUC after treatment with iv dose of 1 mgkg to female cynomolgus monkey; assay type: ADME, organism-based; design: dose 1 mgkg, route intravenous; conditions: cercopithecidae, in vivo, 1 mg/kg; procedure, shortened: as §2
Rattus norvegicus [24] = assay: Effect of compound on motor activity of spontaneously hypertensive rats after single oral administration of 1 mg/Kg dose; assay type: functional; procedure, shortened: as §3
Rattus norvegicus [25] = assay: Effect of compound on motor activity of spontaneously hypertensive rats after single oral administration of 10 mg/Kg dose; assay type: functional; procedure, shortened: as §3
[26] = Compound was evaluated for maximum concentration after treatment with oral dose of 2 mgkg to female wistar rats; assay type: ADME, organism-based; design: dose 2 mgkg, route oral; conditions: rat, in vivo, 2 mg/kg; procedure, shortened: as §1
Rattus norvegicus [27] = assay: Effect of compound on motor activity of spontaneously hypertensive rats after single oral administration of 0.3 mg/Kg dose; assay type: functional; procedure, shortened: as §3
[28] = Compound was evaluated for clearance after treatment with iv dose of 1 mgkg to female cynomolgus monkey; assay type: ADME, organism-based; design: dose 1 mgkg, route intravenous; conditions: cercopithecidae, in vivo, 1 mg/kg; procedure, shortened: as §2
Rattus norvegicus [29] = assay: Effect of compound on heart rate activity of spontaneously hypertensive rats after single oral administration of 0.3 mg/Kg dose; assay type: functional; procedure, shortened: as §3
Rattus norvegicus [30] = assay: Effect of compound on heart rate activity of spontaneously hypertensive rats after single oral administration of 10 mg/Kg dose; assay type: functional; procedure, shortened: as §3
[31] = Compound was evaluated for volume of distribution (steady state) after treatment with iv dose of 1 mgkg to female cynomolgus monkey; assay type: ADME, organism-based; design: dose 1 mgkg, route intravenous; conditions: cercopithecidae, in vivo, 1 mg/kg, read-out: Vss; procedure, shortened: as §2
[32] = Compound was evaluated for half life after treatment with iv dose of 1 mgkg to female wistar rats; assay type: ADME, organism-based; design: dose 1 mgkg, route intravenous; conditions: rat, in vivo, 1 mg/kg; procedure, shortened: as §1
Rattus norvegicus [33] = assay: Effect of compound on motor activity of spontaneously hypertensive rats after single oral administration of 3 mg/Kg dose; assay type: functional; procedure, shortened: as §3
Rattus norvegicus [34] = assay: Effect of compound on heart rate activity of spontaneously hypertensive rats after single oral administration of 1 mg/Kg dose; assay type: functional; procedure, shortened: as §3
Rattus norvegicus [35] = assay: Compound was evaluated for AUC after treatment with oral dose of 2 mgkg to female wistar rats; assay type: ADME, organism-based; design: dose 2 mgkg, route oral; conditions: in vivo, 2 mg/kg; procedure, shortened: as §1
Rattus norvegicus [36] = assay: Compound was evaluated for AUC after treatment with iv dose of 1 mgkg to male wistar rats; assay type: ADME, organism-based; design: dose 1 mgkg, route intravenous; conditions: in vivo, 1 mg/kg; procedure, shortened: as §1
Rattus norvegicus [37] = assay: ET-1 induced increase in mean arterial pressure following 3 mg/kg oral administration of compound; assay type: functional, Artery
Rattus norvegicus [38] = assay: ET-1 induced increase in mean arterial pressure following 0.1 mg/kg oral administration of compound; assay type: functional, Artery
[39] = Compound was evaluated for maximum time to reach Cmax after treatment with oral dose of 2 mgkg to male wistar rats; assay type: ADME, organism-based; design: dose 2 mgkg, route oral; conditions: rat, in vivo, 2 mg/kg; procedure, shortened: as §1
[40] = Compound was evaluated for AUC after treatment with oral dose of 2 mgkg to female cynomolgus monkey; assay type: ADME; conditions: cercopithecidae, in vivo; procedure, shortened: as §2
[41] = Compound was evaluated for volume of distribution (steady state) after treatment with iv dose of 1 mgkg to female wistar rats; assay type: ADME, organism-based; design: dose 1 mgkg, route intravenous; conditions: rat, in vivo, 1 mg/kg, read-out: Vss; procedure, shortened: as §1

Structure (SMILES): COc1cc(C/C(C(=O)c2cc(OC)c(OC)c(OC)c2)=C(/C(=O)O)c2ccc3nsnc3c2)cc(OC)c1OC
- IC50 (Endothelin-1 receptor): 3.7 nM
- IC50 [1]: 340 nM

Structure (SMILES): COc1ccc(C/C(C(=O)c2ccc(OC)cc2)=C(/C(=O)O)c2ccc3nsnc3c2)cc1
- IC50 (Endothelin-1 receptor): 28 nM
- IC50 [1]: 1800 nM

Structure (SMILES): COc1ccc(C(=O)/C(Cc2cc(OC)c(OC)c(OC)c2)=C(\C(=O)[O-])c2ccc3nsnc3c2)cc1F.[Na+]
- Cmax [2]: 1.01 µg/mL
- clearance [3]: 0.4 L/h/kg
- half-life [4]: 96 min
- clearance [5]: 0.1 L/h/kg
- Mean arterial blood pressure (Rattus norvegicus [6]): 11 mmHg
- Tmax [7]: 30 min
- Kb (Oryctolagus cuniculus): 1000 nM
- AUC0-12h ΔHR (Rattus norvegicus [8]): -356 min-1·h
- AUC0-12h ΔMA (Rattus norvegicus [9]): -99 units·h
- AUC0-12h ΔMA (Rattus norvegicus [10]): -72 units·h
- AUC0-12h ΔHR (Rattus norvegicus [11]): -260 min-1·h
- AUC0-12h ΔMA (Rattus norvegicus [12]): -97 units·h
- half-life [13]: 60 min
- AUC0-12h ΔHR (Rattus norvegicus [14]): -384 min-1·h
- AUC (Rattus norvegicus [15]): 1.63 µg·h/mL
- Tmax [16]: 30 min
- AUC (Rattus norvegicus [17]): 15.4 µg·h/mL
- AUC0-12h ΔHR (Rattus norvegicus [18]): -341 min-1·h
- Vd [19]: 0.5 L/kg
- Kb (Rattus norvegicus [20]): 0.316 nM
- Cmax [21]: 3.83 µg/mL
- Mean arterial blood pressure (Rattus norvegicus [22]): 24 mmHg
- AUC [23]: 3.3 µg·h/mL
- AUC0-12h ΔMA (Rattus norvegicus [24]): -131 units·h
- AUC0-12h ΔMA (Rattus norvegicus [25]): -131 units·h
- Cmax [26]: 3.16 µg/mL
- AUC0-12h ΔMA (Rattus norvegicus [27]): -93 units·h
- clearance [28]: 0.3 L/h/kg
- AUC0-12h ΔHR (Rattus norvegicus [29]): -413 min-1·h
- AUC0-12h ΔHR (Rattus norvegicus [30]): -349 min-1·h
- Vd [31]: 0.1 L/kg
- half-life [32]: 102 min
- AUC0-12h ΔMA (Rattus norvegicus [33]): -102 units·h
- AUC0-12h ΔHR (Rattus norvegicus [34]): -344 min-1·h
- AUC (Rattus norvegicus [35]): 21.3 µg·h/mL
- IC50 (Endothelin-1 receptor): 0.032 nM
- AUC (Rattus norvegicus [36]): 2.5 µg·h/mL
- Mean arterial blood pressure (Rattus norvegicus [37]): 7 mmHg
- Mean arterial blood pressure (Rattus norvegicus [38]): 32 mmHg
- Tmax [39]: 30 min
- IC50 [1]: 160 nM
- AUC [40]: 4.26 µg·h/mL
- Vd [41]: 0.2 L/kg

Structure (SMILES): CCCCN(CCCC)C(=O)CN1C[C@H](c2ccc3c(c2)OCO3)[C@@H](C(=O)O)[C@@H]1c1ccc(OC)cc1
- Kb (Oryctolagus cuniculus): 794 nM
- Kb (Rattus norvegicus [20]): 2.51 nM
